This passage reports folding enthalpy and Tm results from the array DNA melting data of Ke et al. (doi:10.1101/2024.01.08.574731).

Data set [1] in a line: folding enthalpy; higher = less favourable; fluorescence melt of hairpins on a sequencing array, two-state fit. The settings on record: sodium 0.088 M. In outline:
(§1)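 Folding enthalpy and melting temperature were estimated with bootstrapped two-state fits and combined across four replicates by inverse-variance weighting, with fitted temperatures raised by 9.35 °C to match UV melts. The data were Cy3 fluorescence of library hairpins, with annealed Cy3 and quencher oligos, on a sequenced MiSeq flow cell in 50 mM Na-HEPES pH 8.0, 25 mM NaCl, imaged in 2.5 °C steps up to 60 °C and normalised to pre-quench Cy3 and control constructs.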

A short description of data set [2]: melting temperature; fluorescence melt of hairpins on a sequencing array, two-state fit, raised by 9.35 °C to match UV melts. The settings on record: sodium 0.088 M. In outline:
as §1

For GCGGATCGAAAGATCGC (((.(((....)))))), the folding enthalpy in data set [1] is -25.6 kcal/mol. In addition, the Tm in data set [2] came to 58.1 °C.
Consider GCGGATCTCCGC ((((....)))), for which the folding enthalpy in data set [1] is -25.3 kcal/mol. Also, the Tm in data set [2] was 59.6 °C.
For the sequence GCGGATGGAAACGTTCGC (((.(.(....).).))), in data set [1], the folding enthalpy was -28.2 kcal/mol. Moreover, the Tm in data set [2] is 44.1 °C.
In the case of GCGGATGGCCGC ((((....)))), the folding enthalpy in data set [1] is -21 kcal/mol. For the same sequence, the Tm in data set [2] was 54.6 °C.
For GCGGATGTCCGC ((((....)))) the same measures were -22.7 kcal/mol and 57.5 °C.
GCGGATTCCGC ((((...)))): the folding enthalpy in data set [1] is -24.9 kcal/mol. Moreover, the Tm in data set [2] was 54.3 °C.
Regarding GCGGCAACCCGC ((((....)))), in data set [1], the folding enthalpy was -24.7 kcal/mol. The Tm in data set [2] was 51.9 °C.
Consider GCGGCAACCGC ((((...)))), for which, in data set [1], the folding enthalpy is -23.4 kcal/mol. Moreover, the Tm in data set [2] was found to be 51.7 °C.
For GCGGCAGCCCGC ((((....)))) the same measures were -10.3 kcal/mol and 59.1 °C.
Take GCGGCATCGAAAGATCGC (((..(((....)))))): the folding enthalpy in data set [1] is -22.7 kcal/mol. The Tm in data set [2] was 45.6 °C.
The corresponding values for GCGGCCAGCCGC ((((....)))) are -20.5 kcal/mol and 67.3 °C.
For GCGGCCGAAAGGCCTCGC ((((((....)))..))) the same measures were -12.5 kcal/mol and 56.2 °C.
Consider GCGGCCGCCGC ((((...)))), for which the folding enthalpy in data set [1] was -19.9 kcal/mol. Further, the Tm in data set [2] was 55.1 °C.
GCGGCCGTCCGC ((((....)))): in data set [1], the folding enthalpy is -25.8 kcal/mol. Further, in data set [2], the Tm came out at 58.6 °C.
Consider GCGGCCTACCGC ((((....)))), for which, in data set [1], the folding enthalpy was -29.4 kcal/mol. The Tm in data set [2] was 55.8 °C.
Take GCGGCCTTCCGC ((((....)))): in data set [1], the folding enthalpy is -19.9 kcal/mol. Moreover, the Tm in data set [2] worked out at 57.9 °C.
The corresponding values for GCGGCGCACCGC ((((....)))) are -14.2 kcal/mol and 59.7 °C.
Take GCGGCGCGAAAGCACAGC ((.(.((....)).).)): in data set [1], the folding enthalpy is -29.9 kcal/mol. In data set [2], the Tm was found to be 63.7 °C.
For GCGGCGCGAAAGCCCTGC ((.(.((....)).).)) the same measures were -18.3 kcal/mol and 45.6 °C.
Turning to GCGGCGCGAAAGCCTCGC (((..((....))..))), in data set [1], the folding enthalpy was -18.6 kcal/mol. Moreover, in data set [2], the Tm came out at 55.8 °C.
Regarding GCGGCGGCGAAAGCCCGC (((..(((....)))))), the folding enthalpy in data set [1] was -12.3 kcal/mol. Further, the Tm in data set [2] came to 65.6 °C.
GCGGCGGGAAACCGCCAC (.(((((....))))).): the folding enthalpy in data set [1] was -10.5 kcal/mol. Moreover, the Tm in data set [2] was 52.6 °C.
Take GCGGCGTCCCGC ((((....)))): the folding enthalpy in data set [1] was -14.5 kcal/mol. Besides, the Tm in data set [2] amounted to 56.7 °C.
For GCGGCTACCGC ((((...)))), the folding enthalpy in data set [1] is -21 kcal/mol. Besides, the Tm in data set [2] is 57.7 °C.
The corresponding values for GCGGCTCACCGC ((((....)))) are -26.9 kcal/mol and 63 °C.
In the case of GCGGCTCCCGC ((((...)))), the folding enthalpy in data set [1] is -23.7 kcal/mol. Further, the Tm in data set [2] amounted to 56.9 °C.
On to GCGGCTGCCGC ((((...)))), for which the folding enthalpy in data set [1] is -31.2 kcal/mol. Besides, the Tm in data set [2] is 57.1 °C.
For the sequence GCGGCTGGAAACAACCGC ((((.((....)).)))), in data set [1], the folding enthalpy was -45 kcal/mol. In addition, the Tm in data set [2] worked out at 54 °C.
Regarding GCGGCTTCCGC ((((...)))), the folding enthalpy in data set [1] was -25.9 kcal/mol. Also, the Tm in data set [2] is 57.8 °C.
With GCGGGAGGAAACCCCCAC (.(((.(....).))).), in data set [1], the folding enthalpy is -10.6 kcal/mol. Also, the Tm in data set [2] is 27.7 °C.
The corresponding values for GCGGGAGTCCGC ((((....)))) are -23.6 kcal/mol and 55.7 °C.
Regarding GCGGGATCGAAAGATCGC (((..(((....)))))), in data set [1], the folding enthalpy is -13.8 kcal/mol. Also, the Tm in data set [2] came to 51 °C.
Take GCGGGATGCCGC ((((....)))): the folding enthalpy in data set [1] is -22.6 kcal/mol. Moreover, the Tm in data set [2] was determined as 55.8 °C.
With GCGGGATTCCGC ((((....)))), the folding enthalpy in data set [1] was -20.5 kcal/mol. In data set [2], the Tm came out at 59.1 °C.
Take GCGGGCCCCCGC ((((....)))): the folding enthalpy in data set [1] was -23.5 kcal/mol. Besides, the Tm in data set [2] was found to be 64.4 °C.
On to GCGGGCCTCCGC ((((....)))), for which the folding enthalpy in data set [1] is -22.5 kcal/mol. Moreover, the Tm in data set [2] came to 64 °C.
For GCGGGCGAAAGCCGACGC ((((((....)))..))) the same measures were -19.9 kcal/mol and 61.9 °C.
For GCGGGGACGAAAGTCCGC (((..(((....)))))) the same measures were -13.2 kcal/mol and 58.5 °C.
As for GCGGGGAGCCGC ((((....)))), the folding enthalpy in data set [1] was -14.4 kcal/mol. For the same sequence, in data set [2], the Tm was 62.7 °C.
Consider GCGGGGCCCGC ((((...)))), for which the folding enthalpy in data set [1] is -34.8 kcal/mol. In addition, the Tm in data set [2] was 63.3 °C.
As to GCGGGGCCGAAAGGCCGC (((..(((....)))))), in data set [1], the folding enthalpy is -10.2 kcal/mol. In addition, the Tm in data set [2] turned out to be 59.6 °C.
Turning to GCGGGGCGAAAGCACGGC ((.(.((....)).).)), the folding enthalpy in data set [1] was -15.7 kcal/mol. The Tm in data set [2] was found to be 65.2 °C.
GCGGGGCGAAAGCACTGC ((.(.((....)).).)): in data set [1], the folding enthalpy was -24.7 kcal/mol. Further, the Tm in data set [2] amounted to 65.5 °C.
In the case of GCGGGGCGAAAGCGTCGC (((..((....))..))), the folding enthalpy in data set [1] was -36 kcal/mol. In addition, the Tm in data set [2] was found to be 67.8 °C.
On to GCGGGGGCCGC ((((...)))), for which the folding enthalpy in data set [1] was -9.27 kcal/mol. For the same sequence, in data set [2], the Tm amounted to 62.1 °C.
Turning to GCGGGGGTCCGC ((((....)))), the folding enthalpy in data set [1] is -22.6 kcal/mol. The Tm in data set [2] is 61.7 °C.
In the case of GCGGGTCCGAAAGGACGC (((..(((....)))))), the folding enthalpy in data set [1] is -11.3 kcal/mol. The Tm in data set [2] came out at 52.5 °C.
Turning to GCGGGTGGAAACACCTGC ((.((((....)))).)), the folding enthalpy in data set [1] was -37.5 kcal/mol. Besides, the Tm in data set [2] was determined as 59.1 °C.
As for GCGGGTGGAAACACTCGC (((.(((....))).))), the folding enthalpy in data set [1] was -40.8 kcal/mol. Besides, in data set [2], the Tm turned out to be 60.7 °C.
As to GCGGGTGGAAACGTCCGC ((((..(....)..)))), the folding enthalpy in data set [1] was -32 kcal/mol. In data set [2], the Tm was 53 °C.
Consider GCGGGTGGCCGC ((((....)))), for which the folding enthalpy in data set [1] is -15.8 kcal/mol. Moreover, the Tm in data set [2] was 62.1 °C.
GCGGGTTCCGC ((((...)))): the folding enthalpy in data set [1] is -25.4 kcal/mol. Moreover, the Tm in data set [2] is 57.2 °C.
GCGGTAACCCGC ((((....)))): the folding enthalpy in data set [1] was -27.8 kcal/mol. Besides, the Tm in data set [2] came to 54.2 °C.
Take GCGGTAATCCGC ((((....)))): the folding enthalpy in data set [1] was -24.7 kcal/mol. Moreover, the Tm in data set [2] came out at 56.2 °C.
GCGGTACACCGC ((((....)))): the folding enthalpy in data set [1] was -40.4 kcal/mol. In addition, in data set [2], the Tm came out at 59.1 °C.
The corresponding values for GCGGTACCCCGC ((((....)))) are -21.6 kcal/mol and 54.5 °C.
For GCGGTACCGAAAGGTCGC (((..(((....)))))) the same measures were -26.3 kcal/mol and 55.4 °C.
As to GCGGTACTCCGC ((((....)))), in data set [1], the folding enthalpy was -23.3 kcal/mol. The Tm in data set [2] is 64.1 °C.
As for GCGGTAGAAATACCGC ((((((....)))))), in data set [1], the folding enthalpy is -36 kcal/mol. Besides, in data set [2], the Tm was found to be 66.9 °C.
